The text below walks through data of ChEMBL document CHEMBL4304821, “Synthesis and structure-activity relationship of nitrile-based cruzain inhibitors incorporating a trifluoroethylamine-based P2 amide replacement” (Bioorg Med Chem, 2019).

The source made the active and inactive calls. No cut-off for these calls is given here.

Data set [1] addresses T1, Cruzipain (Trypanosoma cruzi, UniProt P25779). Briefly: Inhibition of Trypanosoma cruzi cruzain using Z-Phe-Arg-7-amido-4-methylcoumarin as substrate preincubated for 2 mins followed by susbtrate addition by fluorescence based analysis. The method in brief: (§1)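 Recombinant cruzain was the catalytic domain of cruzipain without the C-terminal extension, used at 0.15 nM. The assay ran at 37 °C in 100 mM acetate buffer pH 5.5 with 300 mM NaCl, 5 mM DTT, 5% v/v DMSO and 0.01% Triton X-100. Hydrolysis of Z-Phe-Arg-AMC was followed as rate by fluorescence (ex 355/em 460 nm).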

A short description of data set [2]: Lipophilicity, log Kw of compound by HPLC analysis. It is filed as physicochemical.
Data set [3] concerns Trypanosoma cruzi. Briefly: Antitrypanosomal activity against Trypanosoma cruzi Y strain amastigotes infected in human U2OS cells assessed as parasite growth inhibition after 72 hrs post infection by DRAQ5 staining based analysis. Type of data set: functional, organism-based. The method in brief:
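U2OS cells were seeded at 700/well in high DMEM and held 24 h at 37 °C/5% CO2. They were infected with T. cruzi Y strain trypomastigotes from LLC-MK2 cultures at 4 parasites per host cell. Compounds were added on day 3 as 17 points of 2-fold dilution from 100 µM (1% DMSO final), with 96 h exposure. Cells were PFA-fixed, Draq5-stained and imaged. Infection ratio was normalized to infected DMSO and non-infected controls, and EC50 came from a sigmoidal fit. Two independent experiments were run.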

For data set [4], the target named is Procathepsin L (Homo sapiens, UniProt P07711). Briefly: Inhibition of Cathepsin L (unknown origin) using Z-Phe-Arg-7-amido-4-methylcoumarin as substrate preincubated for 2 mins followed by susbtrate addition by fluorescence based analysis. The method in brief: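 Cathepsin L was used at 0.30 nM, at 37 °C in 100 mM acetate buffer pH 5.5 with 300 mM NaCl, 1 mM DTT, 1 mM EDTA, 5% v/v DMSO and 0.01% Triton X-100. Z-Phe-Arg-AMC hydrolysis rate was monitored by fluorescence (ex 355/em 460 nm).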

In data set [5] the target is Cruzipain (Trypanosoma cruzi) (UniProt P25779). Briefly: Inhibition of Trypanosoma cruzi cruzain assessed as initial velocity using Z-Phe-Arg-7-amido-4-methylcoumarin as substrate preincubated for 2 mins followed by susbtrate addition by fluorescence based analysis. The method in brief: as §1
The target of data set [6] is T1, Cruzipain. Briefly: Inhibition of Trypanosoma cruzi cruzain assessed as inhibitor constant using Z-Phe-Arg-7-amido-4-methylcoumarin as substrate preincubated for 2 mins followed by susbtrate addition by fluorescence based analysis. The method in brief: as §1
Data set [7] is described as follows: Cytotoxicity in human U2OS cells assessed as reduction in cell viability after […] by DRAQ5 staining based analysis. Put shortly: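 Infected U2OS cells (Y strain, 4 parasites/cell) were exposed to 17 2-fold concentrations starting at 100 µM in 1% DMSO. Exposure was 96 h. Wells were PFA-fixed, Draq5-stained and imaged at 20X to count host cells. CC50 is the concentration that lowers the cell ratio to 0.5 versus the mean cell number in DMSO negative-control wells. Duplicate independent experiments.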

Sequence of Cruzipain (Trypanosoma cruzi) (P25779 123-467 limits assumed): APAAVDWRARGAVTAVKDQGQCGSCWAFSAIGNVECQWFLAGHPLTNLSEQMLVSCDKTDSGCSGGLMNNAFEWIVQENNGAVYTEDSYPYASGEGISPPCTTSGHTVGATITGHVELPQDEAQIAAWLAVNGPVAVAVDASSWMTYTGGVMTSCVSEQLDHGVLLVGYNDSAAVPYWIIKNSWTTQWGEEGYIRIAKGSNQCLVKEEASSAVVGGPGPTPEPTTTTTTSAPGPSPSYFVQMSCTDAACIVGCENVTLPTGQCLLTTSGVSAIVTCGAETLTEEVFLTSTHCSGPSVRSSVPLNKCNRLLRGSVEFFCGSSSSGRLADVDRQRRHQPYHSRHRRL
Sequence of Procathepsin L (P07711 whole entry): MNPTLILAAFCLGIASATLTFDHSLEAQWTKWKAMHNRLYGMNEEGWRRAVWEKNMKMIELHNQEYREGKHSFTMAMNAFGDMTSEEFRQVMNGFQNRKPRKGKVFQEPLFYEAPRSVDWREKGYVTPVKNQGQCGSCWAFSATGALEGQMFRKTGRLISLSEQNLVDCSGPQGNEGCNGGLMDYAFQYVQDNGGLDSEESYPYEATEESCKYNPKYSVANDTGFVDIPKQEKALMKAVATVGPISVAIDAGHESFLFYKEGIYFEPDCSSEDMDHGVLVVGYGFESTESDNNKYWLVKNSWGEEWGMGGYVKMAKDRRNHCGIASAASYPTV
T1 sequence (P25779 whole entry, the tested form may be a part): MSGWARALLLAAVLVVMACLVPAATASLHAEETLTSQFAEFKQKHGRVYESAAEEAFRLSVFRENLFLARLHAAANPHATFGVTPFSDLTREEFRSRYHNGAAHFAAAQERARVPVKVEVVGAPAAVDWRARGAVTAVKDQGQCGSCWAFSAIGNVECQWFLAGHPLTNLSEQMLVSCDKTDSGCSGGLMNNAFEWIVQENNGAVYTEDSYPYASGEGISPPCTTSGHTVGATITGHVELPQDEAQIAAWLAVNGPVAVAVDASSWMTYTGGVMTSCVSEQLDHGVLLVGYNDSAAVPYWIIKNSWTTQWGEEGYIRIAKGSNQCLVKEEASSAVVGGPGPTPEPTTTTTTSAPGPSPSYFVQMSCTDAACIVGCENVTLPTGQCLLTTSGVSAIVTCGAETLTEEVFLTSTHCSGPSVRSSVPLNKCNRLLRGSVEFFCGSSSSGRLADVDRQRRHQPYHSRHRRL

In general, Ki refers to a measure of affinity in units of concentration, obtained from inhibition or displacement. Turning to `CC(C)C[C@H](N[C@H](c1ccc(-c2ccccc2)cc1)C(F)(F)F)C(=O)N[C@H](C#N)Cc1ccccc1`, the affinity in data set [1] corresponds to a Ki of 0.251 µM. The molecule also returned a logKw in data set [2] of 3.1. Moreover, in data set [3], the outcome was inactive.

As for `N#C[C@H](Cc1ccccc1)NC(=O)[C@H](Cc1ccccc1)N[C@H](c1ccc(-c2ccccc2)cc1)C(F)(F)F`, in data set [1], the Ki is more than 10 µM. In data set [3], the result was inactive.

On to `CC(C)C[C@H](NC(=O)c1ccccc1)C(=O)NC1(C#N)CC1`, for which the inhibition constant Ki in data set [1] is 0.0501 µM; in data set [4], 0.02 µM. Moreover, in data set [3], the outcome was inactive.

In the case of `CC(C)C[C@H](NC(=O)c1ccccc1)C(=O)N[C@H](C#N)Cc1ccccc1`, the Ki was 0.0501 µM in data set [1] and 0.0631 µM in data set [4]. In data set [3], the outcome was inactive.

Regarding `CC(C)C[C@H](N[C@@H](c1ccccc1)C(F)(F)F)C(=O)N[C@H](C#N)Cc1ccccc1`, the values for the Ki in data set [1] and in data set [4] were 0.00158 µM and 0.00501 µM, respectively. The molecule further had a logKw in data set [2] of 2.3. In data set [3], the outcome was inactive.

As for `CC(C)C[C@H](N[C@@H](c1ccc(-c2ccc(F)cc2)cc1)C(F)(F)F)C(=O)NC1(C#N)CC1`, in data set [5], the V0 was 3.87 RFU/s. Moreover, in data set [6], the inhibition constant Ki stood at 4.06 µM.

What is called EC50 is the concentration giving half of the maximal effect. What is called CC50 is the concentration at which the toxic effect on the cells reaches its halfway point. In the case of `N#CC1(NC(=O)[C@H](Cc2c[nH]c3ccccc23)N[C@H](c2ccccc2)C(F)(F)F)CC1`, the results for the inhibition constant (Ki) in data set [1] and in data set [4] were more than 10 µM and 1 µM, respectively. Moreover, the EC50 in data set [3] is 11.5 µM. Besides, the cytotoxic concentration (CC50) in data set [7] worked out at 33 µM.

Regarding `N#CC1(NC(=O)[C@H](Cc2ccccc2)N[C@@H](c2ccccc2)C(F)(F)F)CC1`, the Ki in data set [1] is 1 µM; in data set [4], 0.158 µM. This molecule also gave a logKw in data set [2] of 1. For the same molecule, in data set [3], the outcome was inactive. Besides, in data set [5], the V0 amounted to 2.18 RFU/s.

As for `N#CC1(NC(=O)[C@H](Cc2ccccc2)N[C@H](c2ccccc2)C(F)(F)F)CC1`, in data set [2], the logKw is 1.4. In data set [3], the result was inactive. In addition, the V0 in data set [5] is 3.53 RFU/s.

With `CC(C)C[C@H](N[C@@H](c1ccc(-c2ccccc2)cc1)C(F)(F)F)C(=O)NC1(C#N)CC1`, the inhibition constant (Ki) in data set [1] is 0.00794 µM; in data set [4], 0.794 µM. Further, the logKw in data set [2] is 2.6. Besides, the outcome in data set [3] was inactive. In data set [5], the V0 is 3.85 RFU/s.

As for `COc1ccc(C[C@H](N[C@@H](c2ccccc2)C(F)(F)F)C(=O)O)cc1`, in data set [5], the V0 was determined as 3.85 RFU/s. The Ki in data set [6] was found to be 0.0388 µM.

`CC(C)C[C@H](N[C@H](c1ccccc1)C(F)(F)F)C(=O)NC1(C#N)CC1`: the values for the inhibition constant Ki in data set [1] and in data set [6] were 0.2 µM and 0.143 µM, respectively. This molecule also returned a logKw in data set [2] of 1.1. In addition, in data set [3], the result was inactive. In data set [5], the V0 is 3.75 RFU/s.

In the case of `N#CC1(NC(=O)[C@H](Cc2ccccc2)N[C@@H](c2cccc(Cl)c2)C(F)(F)F)CC1`, the V0 in data set [5] was found to be 3.65 RFU/s. In addition, in data set [6], the inhibition constant (Ki) was found to be 0.00401 µM.

Regarding `COc1ccc(C[C@H](N[C@H](c2ccccc2)C(F)(F)F)C(=O)N[C@@H](C#N)Cc2ccccc2)cc1`, the inhibition constant (Ki) in data set [1] and in data set [4] was more than 10 µM each time. For the same molecule, the outcome in data set [3] was inactive.

As for `N#CC1(NC(=O)[C@H](Cc2ccccc2)N[C@@H](c2ccc(Br)cc2)C(F)(F)F)CC1`, the inhibitory constant (Ki) in data set [1] was 2 µM; in data set [4], 0.251 µM. Further, the logKw in data set [2] was found to be 1.7. In addition, the result in data set [3] was inactive. Moreover, the V0 in data set [5] is 3.6 RFU/s.

Turning to `CC(C)C[C@H](N[C@@H](c1ccccc1)C(F)(F)F)C(=O)NC1(C#N)CC1`, the inhibition constant (Ki) in data set [1] was 0.0398 µM. The result in data set [3] was inactive.

For `N#CC1(NC(=O)[C@@H](Cc2c[nH]c3ccccc23)N[C@@H](c2ccccc2)C(F)(F)F)CC1`, the Ki was more than 10 µM in data set [1] and 1.26 µM in data set [4]. In addition, in data set [3], the EC50 stood at 25.6 µM.

In the case of `N#C[C@@H](Cc1ccccc1)NC(=O)[C@H](Cc1ccccc1)N[C@@H](c1ccccc1)C(F)(F)F`, the figures for the Ki in data set [1] and in data set [4] were 2.51 µM and 0.631 µM, respectively. The logKw in data set [2] amounted to 2.6. For the same molecule, in data set [3], the outcome was inactive.

For `CC(C)(F)C[C@H](N[C@@H](c1ccc(-c2ccc(S(C)(=O)=O)cc2)cc1)C(F)(F)F)C(=O)NC1(C#N)CC1` [ODANACATIB], the inhibitory constant (Ki) in data set [4] is 1.26 µM. Moreover, the logKw in data set [2] was found to be 2. Also, in data set [3], the result was inactive.

With `COc1ccc(C[C@H](N[C@@H](c2ccccc2)C(F)(F)F)C(=O)N[C@@H](C#N)Cc2ccccc2)cc1`, the results for the Ki in data set [1] and in data set [4] were 0.398 µM and 0.631 µM, respectively. Also, in data set [2], the logKw is on record as 2.7. In addition, in data set [3], the result was inactive.

In the case of `CC(C)C[C@H](N[C@H](c1ccc(-c2ccccc2)cc1)C(F)(F)F)C(=O)NC1(C#N)CC1`, the inhibition constant Ki in data set [1] was 0.0631 µM; in data set [4], 0.631 µM. Besides, the logKw in data set [2] turned out to be 2.8. Besides, the outcome in data set [3] was inactive.

For `N#CC1(NC(=O)[C@H](Cc2ccccc2)NC(=O)c2ccccc2)CC1`, the Ki in data set [1] was 0.316 µM.

Turning to `CC(C)C[C@H](N[C@H](c1ccccc1)C(F)(F)F)C(=O)N[C@H](C#N)Cc1ccccc1`, the Ki in data set [1] is 0.398 µM; in data set [4], 0.251 µM. Also, the logKw in data set [2] came out at 2.2. Further, the result in data set [3] was inactive. In data set [5], the V0 worked out at 2.71 RFU/s.

In the case of `COc1ccc(C[C@H](N[C@H](c2ccccc2)C(F)(F)F)C(=O)N[C@H](C#N)Cc2ccccc2)cc1`, the Ki in data set [1] is 3.98 µM; in data set [4] it was 1.58 µM. The logKw in data set [2] is 2.7. In addition, the result in data set [3] was inactive.

As to `O=C(O)[C@H](Cc1c[nH]c2ccccc12)N[C@H](c1cccc(Cl)c1)C(F)(F)F`, the V0 in data set [5] was determined as 4.15 RFU/s. For the same molecule, the Ki in data set [6] was determined as 0.168 µM.

Consider `COc1ccc(C[C@H](N[C@H](c2ccccc2)C(F)(F)F)C(=O)NC2(C#N)CC2)cc1`, for which the Ki in data set [1] is 7.94 µM. In addition, in data set [2], the logKw came to 1.5. In addition, the V0 in data set [5] turned out to be 3.17 RFU/s.

On to `O=C(O)[C@H](Cc1c[nH]c2ccccc12)N[C@@H](c1cccc(Cl)c1)C(F)(F)F`, for which the V0 in data set [5] is 2.66 RFU/s. The Ki in data set [6] stood at 0.142 µM.

As to `CC(C)C[C@H](N[C@@H](c1ccc(-c2ccccc2)cc1)C(F)(F)F)C(=O)N[C@H](C#N)Cc1ccccc1`, the inhibitory constant (Ki) in data set [1] is 0.000631 µM; in data set [4] it was 1.58 µM. For the same molecule, the logKw in data set [2] stood at 3.2. The result in data set [3] was inactive. Moreover, the V0 in data set [5] came out at 3.22 RFU/s.

Consider `N#CC1(NC(=O)[C@H](Cc2ccccc2)N[C@H](c2cccc(Cl)c2)C(F)(F)F)CC1`, for which the Ki in data set [1] is 3.16 µM. The logKw in data set [2] is reported as 1.7. In addition, the outcome in data set [3] was inactive. The V0 in data set [5] came out at 5.81 RFU/s.

As for `COc1ccc(C[C@H](N[C@@H](c2ccccc2)C(F)(F)F)C(=O)NC2(C#N)CC2)cc1`, in data set [1], the Ki is 3.98 µM. In data set [2], the logKw is on record as 1.4. Also, the result in data set [3] was inactive. Also, in data set [5], the V0 was determined as 3.56 RFU/s.

As to `COc1ccc(C[C@H](N[C@H](c2ccccc2)C(F)(F)F)C(=O)O)cc1`, the V0 in data set [5] was 5.2 RFU/s. Besides, the Ki in data set [6] was 0.36 µM.

For the molecule `CC(C)C[C@H](N[C@H](c1ccc(-c2ccc(F)cc2)cc1)C(F)(F)F)C(=O)NC1(C#N)CC1`, the inhibition constant (Ki) was 0.0794 µM in data set [1] and 1 µM in data set [4]. In data set [2], the logKw was 2.8. Also, the outcome in data set [3] was inactive.

For the molecule `CC(C)C[C@H](N[C@@H](c1ccc(-c2cncnc2)cc1)C(F)(F)F)C(=O)N[C@H](C#N)Cc1ccccc1`, the Ki in data set [1] is 0.00158 µM; in data set [4], 0.0251 µM. Moreover, the result in data set [3] was inactive. The V0 in data set [5] worked out at 2.91 RFU/s.
